In brackets after ≈: the same amount, converted by molar mass.
What was measured:
B16 [1] = experiment: Cytotoxic activity against mouse melanoma cell culture(B-16); format: functional, cell-based
Summary of the method: (§1)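 10^4 B16 or L-1210 (ATCC 219) cells were seeded per well in DMEM with 5% bovine serum and grown 48 h at 37 °C under 5% CO2. Agents from 10 mg/mL stocks in 95% ethanol or DMSO were added as 2× medium, then 48 h more. L-1210 cells were dispersed by pipetting; B16 were detached with 0.01% trypsin/0.1% EDTA for 5 min at 37 °C. Cells were counted by hemocytometer or Coulter counter, and the dose halving the count versus untreated controls was read from the count–concentration plot.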

CCRF-CEM [2] = experiment: Cytotoxic activity against human lymphoblastic leukemia cell culture (CCRF-CEM); format: functional, cell-based
Candida albicans = experiment: Antimicrobial activity was determined against Candida albicans ATCC 10231; format: functional
Summary of the method: (§2)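 MICs (µg/mL) were determined by agar dilution/streak against S. aureus ATCC 13709, E. coli ATCC 9637, S. gallinarum ATCC 9184, K. pneumoniae ATCC 10031, M. smegmatis ATCC 607, P. aeruginosa ATCC 27853 and C. albicans ATCC 10231.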

Escherichia coli = experiment: Antimicrobial activity was determined against Escherichia coli ATCC 9637; format: functional; summary of the method: as §2
[3] = test system: Epidermoid carcinoma cell line; experiment: Cytotoxic activity against human epidermoid carcinoma of the nasopharynx (9KB); format: functional, cell-based
Summary of the method: (§3)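 P388 (9PS, NCI-supplied line) and 9KB IC50s (µg/mL) followed NCI cell culture protocols. Samples were run in duplicate, and growth was compared with untreated controls. IC50 was extrapolated from a least-squares fit of the dose–response curve.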

L1210 [4] = experiment: Cytotoxic activity against mouse lymphoblastic leukemia cell culture (L-1210); format: functional, cell-based; summary of the method: as §1
[5] = test system: Mycolicibacterium smegmatis; experiment: Antimicrobial activity was determined against Mycobacterium smegmatis ATCC 607; format: functional; summary of the method: as §2
P388 [6] = experiment: Cytotoxic activity against P388 mouse leukemia cell culture (9PS(P388)); format: functional, cell-based; summary of the method: as §3
Pseudomonas aeruginosa = experiment: Antimicrobial activity was determined against Pseudomonas aeruginosa ATCC 27853 cells; format: functional; summary of the method: as §2
[7] = test system: Salmonella enterica subsp. enterica serovar Gallinarum; experiment: Antimicrobial activity was determined against Salmonella gallinarum ATCC 9184; format: functional; summary of the method: as §2
Staphylococcus aureus = experiment: Antimicrobial activity was determined against Staphylococcus aureus ATCC 13709; format: functional; summary of the method: as §2
Klebsiella pneumoniae = experiment: Antimicrobial activity was determined against Klebsiella pneumoniae ATCC 10031; format: functional; summary of the method: as §2
B16 [8] = experiment: Cytotoxicity against mouse melanoma cell culture(B-16); format: functional, cell-based; summary of the method: as §1
CCRF-CEM [9] = experiment: Cytotoxicity against human lymphoblastic leukemia cell culture (CCRF-CEM); format: functional, cell-based
[10] = test system: Epidermoid carcinoma cell line; experiment: Cytotoxicity against human epidermoid carcinoma of the nasopharynx (9KB); format: functional, cell-based; summary of the method: as §3
L1210 [11] = experiment: Cytotoxicity against mouse lymphoblastic leukemia cell culture (L-1210); format: functional, cell-based; summary of the method: as §1
P388 [12] = experiment: Cytotoxicity against P388 mouse leukemia cell culture (9PS(P388)); format: functional, cell-based; summary of the method: as §3

Structure (SMILES) | IC50 (B16 [1]) | IC50 (CCRF-CEM [2]) | MIC (Candida albicans) | MIC (Escherichia coli) | IC50 [3] | IC50 (L1210 [4]) | MIC [5] | IC50 (P388 [6]) | MIC (Pseudomonas aeruginosa) | MIC [7] | MIC (Staphylococcus aureus) | MIC (Klebsiella pneumoniae) | IC50 (B16 [8]) | IC50 (CCRF-CEM [9]) | IC50 [10] | IC50 (L1210 [11]) | IC50 (P388 [12])
COC1=C(N)C(=O)c2nc(-c3ccccn3)ccc2C1=O | 0.45 µg/mL (≈ 1.6 µM) | 0.5 µg/mL (≈ 1.78 µM) | 3.12 µg/mL (≈ 11.1 µM) | > 100 µg/mL | 0.33 µg/mL (≈ 1.17 µM) | 0.3 µg/mL (≈ 1.07 µM) | 1.56 µg/mL (≈ 5.55 µM) | 0.034 µg/mL (≈ 0.121 µM) | > 100 µg/mL | > 100 µg/mL | 1.56 µg/mL (≈ 5.55 µM) | 25 µg/mL (≈ 88.9 µM) |  |  |  |  | 
COC(=O)c1nc(C(C)=O)c2[nH]c3ccccc3c2c1C | > 25 µg/mL |  | > 50 µg/mL | > 50 µg/mL |  | > 25 µg/mL | > 50 µg/mL |  | > 50 µg/mL | > 50 µg/mL | > 50 µg/mL | > 50 µg/mL |  |  |  |  | 
COC(=O)c1[nH]c(C(=O)OC)c(C)c2c3ccccc3nc1-2 | > 25 µg/mL | 16.8 µg/mL (≈ 56.3 µM) | > 50 µg/mL | > 50 µg/mL |  | > 25 µg/mL | > 50 µg/mL |  | > 50 µg/mL | > 50 µg/mL | > 50 µg/mL | > 50 µg/mL |  |  |  |  | 
COC(=O)c1nc(-c2ccc3c(n2)C(=O)C(=N)C(OC)=C3O)c(N)c(-c2ccc(OC)c(OC)c2O)c1C |  |  | > 100 µg/mL | > 100 µg/mL |  |  | > 100 µg/mL |  | > 100 µg/mL | > 100 µg/mL | > 100 µg/mL | > 100 µg/mL | 1.5 µg/mL (≈ 2.88 µM) | 0.017 µg/mL (≈ 0.0327 µM) | 0.53 µg/mL (≈ 1.02 µM) | 3.1 µg/mL (≈ 5.96 µM) | 0.26 µg/mL (≈ 0.5 µM)
NC1=CC(=O)c2ccc(-c3cc(C(=O)O)ccc3N)nc2C1=O | > 20 µg/mL | 14.6 µg/mL (≈ 47.2 µM) | > 50 µg/mL | > 50 µg/mL | > 10 µg/mL | > 20 µg/mL | > 50 µg/mL | 5 µg/mL (≈ 16.2 µM) | > 50 µg/mL | > 50 µg/mL | > 50 µg/mL | > 50 µg/mL |  |  |  |  | 
COC(=O)c1[nH]c(-c2ccc3c(n2)C(=O)C(=N)C=C3O)c2nc3ccccc3c-2c1C |  |  |  |  |  |  |  |  |  |  |  |  | 3.1 µg/mL (≈ 7.52 µM) |  |  | 2.2 µg/mL (≈ 5.33 µM) | 
NC1=CC(=O)c2ccc(-c3ccccn3)nc2C1=O | 0.26 µg/mL (≈ 1.03 µM) | 0.09 µg/mL (≈ 0.358 µM) | 50 µg/mL (≈ 199 µM) | > 100 µg/mL | 0.1 µg/mL (≈ 0.398 µM) | 0.42 µg/mL (≈ 1.67 µM) | 0.78 µg/mL (≈ 3.1 µM) | 0.0023 µg/mL (≈ 0.00915 µM) | > 100 µg/mL | 100 µg/mL (≈ 398 µM) | 3.12 µg/mL (≈ 12.4 µM) | 100 µg/mL (≈ 398 µM) |  |  |  |  | 
COC1=C(N)C(=O)c2ncccc2C1=O | 1.2 µg/mL (≈ 5.88 µM) | 0.2 µg/mL (≈ 0.98 µM) | 50 µg/mL (≈ 245 µM) | > 50 µg/mL | 1.9 µg/mL (≈ 9.31 µM) | 1 µg/mL (≈ 4.9 µM) | 50 µg/mL (≈ 245 µM) | 0.22 µg/mL (≈ 1.08 µM) | > 100 µg/mL | > 50 µg/mL | 6.25 µg/mL (≈ 30.6 µM) | 50 µg/mL (≈ 245 µM) |  |  |  |  | 
COC(=O)c1ccc(N)c(-c2ccc3c(n2)C(=O)C(=N)C=C3O)c1 | 0.4 µg/mL (≈ 1.24 µM) | 0.4 µg/mL (≈ 1.24 µM) | > 50 µg/mL | > 50 µg/mL | 2.7 µg/mL (≈ 8.35 µM) | 0.6 µg/mL (≈ 1.86 µM) | > 50 µg/mL | 0.2 µg/mL (≈ 0.619 µM) | > 50 µg/mL | > 50 µg/mL | > 50 µg/mL | > 50 µg/mL |  |  |  |  | 
COC(=O)c1nc(C(=O)OC)c(N)c(-c2ccc(OC)c(OC)c2O)c1C | > 20 µg/mL |  | > 50 µg/mL | > 50 µg/mL | > 10 µg/mL | > 20 µg/mL | > 50 µg/mL | > 10 µg/mL | > 50 µg/mL | > 50 µg/mL | > 50 µg/mL | > 50 µg/mL |  |  |  |  | 
NC1=CC(=O)c2ccc(-c3cccc(C(=O)O)n3)nc2C1=O |  |  | > 50 µg/mL | > 50 µg/mL |  |  | > 50 µg/mL |  | > 50 µg/mL | > 50 µg/mL | > 50 µg/mL | > 50 µg/mL | > 20 µg/mL | 2.1 µg/mL (≈ 7.11 µM) | > 10 µg/mL | > 20 µg/mL | > 10 µg/mL
COC(=O)c1cccc(-c2ccc3c(n2)C(=O)C(=N)C=C3O)n1 | 0.9 µg/mL (≈ 2.91 µM) | 0.1 µg/mL (≈ 0.323 µM) | > 50 µg/mL | > 50 µg/mL | 0.17 µg/mL (≈ 0.55 µM) | 0.4 µg/mL (≈ 1.29 µM) | 6.25 µg/mL (≈ 20.2 µM) | 3.9 µg/mL (≈ 12.6 µM) | > 50 µg/mL | > 50 µg/mL | 6.25 µg/mL (≈ 20.2 µM) | 50 µg/mL (≈ 162 µM) |  |  |  |  | 
NC1=CC(=O)c2cccnc2C1=O | 0.4 µg/mL (≈ 2.3 µM) | 0.3 µg/mL (≈ 1.72 µM) | 50 µg/mL (≈ 287 µM) | 50 µg/mL (≈ 287 µM) | 0.74 µg/mL (≈ 4.25 µM) |  | 12.5 µg/mL (≈ 71.8 µM) | 0.19 µg/mL (≈ 1.09 µM) | > 100 µg/mL | 50 µg/mL (≈ 287 µM) | 12.5 µg/mL (≈ 71.8 µM) | 50 µg/mL (≈ 287 µM) |  |  |  |  | 
COC1=C(N)C(=O)c2nc(-c3nc(C(=O)O)c(C)c(-c4ccc(OC)c(OC)c4O)c3N)ccc2C1=O [STREPTONIGRIN] |  |  | 12.5 µg/mL (≈ 24.7 µM) | 6.25 µg/mL (≈ 12.3 µM) |  |  | 1.56 µg/mL (≈ 3.08 µM) |  | 6.25 µg/mL (≈ 12.3 µM) | 1.56 µg/mL (≈ 3.08 µM) | < 0.1 µg/mL | 0.1 µg/mL (≈ 0.197 µM) | 0.48 µg/mL (≈ 0.948 µM) | 0.00017 µg/mL (≈ 0.000336 µM) | 0.0025 µg/mL (≈ 0.00494 µM) | 0.61 µg/mL (≈ 1.2 µM) | 0.045 µg/mL (≈ 0.0889 µM)
